According to ChEMBL document CHEMBL1122343, “2-Benzazepines. 4. [1,2,3]Triazolo[4,5-d][2]benzazepines and dibenzo[c,f][1,2,3]triazolo[3,4-a]azepines: synthesis and evaluation as central nervous system agents” (J Med Chem, 1983):

What was measured:
[1] = target: GABA-A receptor; anion channel; assay: In vitro inhibition of [3H]diazepam binding to rat GABA-A benzodiazepine receptor; assay type: protein-complex assay
Mus musculus [2] = assay: Antianxiety activity, by anti-pentylenetetrazole test carried out on 50-54 day old mice (po); assay type: functional
Procedure, shortened: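 Oral dosing to male CF-1 mice aged 50–54 days, using a modification of the Everett and Richards method. Metrazole was given iv at 70 mg/kg as the convulsant challenge.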

Mus musculus [3] = assay: Antianxiety activity, by inclined screen procedure carried out on 50-54 day old mice(po); assay type: functional
Mus musculus [4] = assay: Antianxiety activity, by rotarod test carried out on 50-54 day old mice (po); assay type: functional
[5] = Lethal dose tested in mice by oral administration; assay type: toxicity, organism-based; details: mouse, in vivo

Row | Structure (SMILES) | IC50 [1] | ED50 (Mus musculus [2]) | ED50 (Mus musculus [3]) | ED50 (Mus musculus [4]) | LD50 [5]
1 | Clc1ccc2c(c1)C(c1ccccc1Cl)=NCc1n[nH]nc1-2 | 0.76 nM | 2.6 mg/kg | > 400 mg/kg | 57 mg/kg | > 1000 mg/kg
2 | Clc1ccc2c(c1)C(c1ccccc1)=NCc1n[nH]nc1-2 | 11 nM | 4.2 mg/kg | > 400 mg/kg | 26 mg/kg | > 1000 mg/kg
3 | CN1C(=O)CN=C(c2ccccc2)c2cc(Cl)ccc21 [DIAZEPAM] | – | 1.4 mg/kg | 25 mg/kg | 2.6 mg/kg | –
4 | Fc1ccccc1C1=NCc2n[nH]nc2-c2ccc(Cl)cc21 | 0.76 nM | 2.1 mg/kg | 302 mg/kg | 48 mg/kg | > 1000 mg/kg
5 | c1ccc(C2=NCc3n[nH]nc3-c3ccccc32)cc1 | 420 nM | > 100 mg/kg | – | – | 775 mg/kg
6 | Clc1ccccc1C1=NCc2n[nH]nc2-c2ccccc21 | 5.2 nM | > 100 mg/kg | – | – | 900 mg/kg
